Assay results from publication PMC3229621 (Biochemical pharmacology, 2011).

Tests used:
[1] = biological target: T1, CYP26A1 (Homo sapiens, UniProt O43174); experiment: Depletion of 4-OH-RA, 18-OH-RA and 4-oxo-RA by recombinant CYP26A1; assay type: in vitro ADME; details: for kdep (depletion rate constant): CYP26A1, 200 nM initial substrate, mono-exponential decay; for fold efficiency of CYP26A1 over CYP26B1 in depleting substrate: CYP26A1 vs CYP26B1
T1 sequence (O43174 1-497): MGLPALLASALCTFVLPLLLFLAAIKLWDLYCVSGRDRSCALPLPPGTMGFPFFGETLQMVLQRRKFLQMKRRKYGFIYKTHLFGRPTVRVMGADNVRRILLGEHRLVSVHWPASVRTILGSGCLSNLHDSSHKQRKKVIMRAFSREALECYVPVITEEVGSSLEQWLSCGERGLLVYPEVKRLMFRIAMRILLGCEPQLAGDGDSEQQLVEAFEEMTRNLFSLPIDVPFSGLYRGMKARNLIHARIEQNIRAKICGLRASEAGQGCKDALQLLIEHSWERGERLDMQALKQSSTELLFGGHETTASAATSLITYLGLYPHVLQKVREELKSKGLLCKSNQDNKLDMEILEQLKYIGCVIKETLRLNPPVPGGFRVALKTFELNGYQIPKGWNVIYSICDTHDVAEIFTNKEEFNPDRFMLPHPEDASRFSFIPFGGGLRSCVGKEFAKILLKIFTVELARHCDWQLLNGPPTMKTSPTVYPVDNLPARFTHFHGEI

[2] = biological target: T2, CYP26B1 (Homo sapiens, UniProt Q9NR63); experiment: Depletion of 4-OH-RA, 18-OH-RA and 4-oxo-RA by recombinant CYP26B1; assay type: in vitro ADME; details: 200 nM initial substrate, mono-exponential decay
T2 sequence (Q9NR63 1-512): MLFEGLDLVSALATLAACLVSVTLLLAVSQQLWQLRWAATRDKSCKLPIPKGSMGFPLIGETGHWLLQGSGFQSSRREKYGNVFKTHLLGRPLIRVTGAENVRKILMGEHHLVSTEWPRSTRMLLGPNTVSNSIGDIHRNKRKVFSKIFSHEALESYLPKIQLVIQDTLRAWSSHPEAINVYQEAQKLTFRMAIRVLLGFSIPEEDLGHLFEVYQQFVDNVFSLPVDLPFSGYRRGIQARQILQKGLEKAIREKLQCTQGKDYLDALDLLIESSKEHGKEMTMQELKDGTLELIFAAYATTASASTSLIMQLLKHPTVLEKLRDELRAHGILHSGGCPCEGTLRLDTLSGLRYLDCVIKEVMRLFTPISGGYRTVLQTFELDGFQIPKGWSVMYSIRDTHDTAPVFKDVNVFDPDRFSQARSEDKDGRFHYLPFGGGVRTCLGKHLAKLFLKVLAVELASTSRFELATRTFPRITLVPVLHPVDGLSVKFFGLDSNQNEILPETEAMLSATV

[3] = biological target: T1, CYP26A1; experiment: Kinetics of 4-OH-RA and 18-OH-RA formation from atRA by recombinant CYP26A1
[4] = biological target: T3, purified CYP26B1 (Homo sapiens, UniProt Q9NR63); experiment: Ligand-induced binding spectra with purified CYP26B1
T3 sequence (Q9NR63 1-512): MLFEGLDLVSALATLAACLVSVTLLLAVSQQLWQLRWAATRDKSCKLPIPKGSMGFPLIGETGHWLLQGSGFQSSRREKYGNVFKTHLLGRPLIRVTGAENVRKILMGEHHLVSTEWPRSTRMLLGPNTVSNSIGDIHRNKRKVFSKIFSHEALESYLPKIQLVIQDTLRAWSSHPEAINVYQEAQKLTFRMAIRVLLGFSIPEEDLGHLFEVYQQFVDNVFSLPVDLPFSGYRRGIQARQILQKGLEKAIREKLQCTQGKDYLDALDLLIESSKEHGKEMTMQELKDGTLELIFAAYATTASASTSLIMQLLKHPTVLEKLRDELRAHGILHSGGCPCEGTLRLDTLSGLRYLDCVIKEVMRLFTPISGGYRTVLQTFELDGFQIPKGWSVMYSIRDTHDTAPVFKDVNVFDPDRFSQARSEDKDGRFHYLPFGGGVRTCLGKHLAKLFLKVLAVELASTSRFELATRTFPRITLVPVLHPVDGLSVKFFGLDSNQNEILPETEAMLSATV
Summary of the method: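 Human CYP26B1 expressed in Sf9 insect cells, solubilized with NP40 and cholate, and purified on a Talon cobalt affinity column. Active P450 was quantified by CO difference spectrum. Enzyme at 235 pmol/mL in 100 mM KPi (pH 7.4) with 20% glycerol; absolute spectrum recorded first. Test ligand was added to test and reference cuvettes in 12.5 nM steps until saturation and maximal absorbance change.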

[5] = biological target: T2, CYP26B1; experiment: Kinetics of 4-OH-RA and 18-OH-RA formation from atRA by recombinant CYP26B1; details: substrate atRA
[6] = system: CYP3As and CYP2C8; details: by CYP3As and CYP2C8; cited from earlier work
[7] = substrate: CC1=C(/C=C/C(C)=C/C=C/C(C)=C/C(=O)O)C(C)(C)CCC1; experiment: cells, lysate or membranes named; details: other: substrate atRA, 37.0 °C

Molecule: CC1=C(/C=C/C(C)=C/C=C/C(C)=C/C(=O)O)C(C)(C)CCC1O (centres unmarked) [4-OH-RA]
- kdep (depletion rate constant) [1]: 0.00167 ± 0.00017 s⁻¹
- fold efficiency of CYP26A1 over CYP26B1 in depleting substrate [1]: 2–4 fold
- kdep (depletion rate constant) [2]: 0.0005 ± 0.00017 s⁻¹

Molecule: CC1=C(/C=C/C(C)=C/C=C/C(C)=C/C(=O)O)C(C)(C)CCC1=O [4-oxo-RA]
- kdep (depletion rate constant) [1]: 0.00083 ± 0.00017 s⁻¹
- fold efficiency of CYP26A1 over CYP26B1 in depleting substrate [1]: 2–4 fold
- kdep (depletion rate constant) [2]: 0.00033 ± 0 s⁻¹

Molecule: CC(/C=C/C1=C(CO)CCCC1(C)C)=C\C=C\C(C)=C\C(=O)O [18-OH-RA, 18-hydroxyretinoic acid]
- kdep (depletion rate constant) [1]: 0.002 ± 0.00017 s⁻¹
- fold efficiency of CYP26A1 over CYP26B1 in depleting substrate [1]: 2–4 fold
- kdep (depletion rate constant) [2]: 0.0005 ± 0.00017 s⁻¹

Molecule: CC1=C(/C=C/C(C)=C/C=C/C(C)=C/C(=O)O)C(C)(C)CCC1 [atRA, All-trans-retinoic acid]
- fold efficiency of CYP26A1 over CYP26B1 in overall depletion of atRA ([3]; formation of multiple primary metabolites (4-OH-RA, 18-OH-RA and 16-OH-RA)): approximately 20 fold
- Km for CYP26A1 relative to CYP26B1 ([3]; substrate atRA): two-fold higher
- Clint, 4-OH RA formation ([3]; substrate atRA, CYP26A1): 190 µL/min/pmol P450
- Clint, 18-OH RA formation ([3]; substrate atRA, CYP26A1): 102 µL/min/pmol P450
- Vmax, 4-OH RA formation ([3]; substrate atRA, CYP26A1): 9.5 ± 2.2 pmol/min/pmol P450
- Vmax, 18-OH RA formation ([3]; substrate atRA, CYP26A1): 5.0 ± 0.5 pmol/min/pmol P450
- lower Vmax for 18-OH-RA formation compared to 4-OH-RA formation ([3]; substrate atRA, CYP26A1): 45%
- binding of atRA with CYP26B1 (magnitude of difference spectrum) ([4]; atRA concentration dependent): tight binding
- ligand-induced difference spectrum type ([4]; purified CYP26B1 235 pmol/mL, atRA 10 nM to 500 nM, low-to-high spin shift of heme iron): type I difference spectrum
- 18-OH-RA formation by CYP26B1 [5]: could be detected but the formation was insufficient to determine kinetic constants
- Vmax of CYP26B1 mediated 4-OH-RA formation relative to CYP26A1 [5]: 10%
- fold higher intrinsic clearance by CYP26B1 than by CYP3A4 and CYP2C8 [5]: approximately 100 fold
- Clint, 4-OH RA formation ([5]; CYP26B1): 43 µL/min/pmol P450
- Vmax, 4-OH RA formation ([5]; CYP26B1): 0.81 ± 0.2 pmol/min/pmol P450
- Vmax for atRA hydroxylation [6]: 2–5 pmol/min/pmol P450
- intrinsic clearance of atRA metabolism [6]: 0.2–0.4 µL/min/pmol P450

B1: CYP26B1 (Homo sapiens) (protein)
chain: MLFEGLDLVSALATLAACLVSVTLLLAVSQQLWQLRWAATRDKSCKLPIPKGSMGFPLIGETGHWLLQGSGFQSSRREKYGNVFKTHLLGRPLIRVTGAENVRKILMGEHHLVSTEWPRSTRMLLGPNTVSNSIGDIHRNKRKVFSKIFSHEALESYLPKIQLVIQDTLRAWSSHPEAINVYQEAQKLTFRMAIRVLLGFSIPEEDLGHLFEVYQQFVDNVFSLPVDLPFSGYRRGIQARQILQKGLEKAIREKLQCTQGKDYLDALDLLIESSKEHGKEMTMQELKDGTLELIFAAYATTASASTSLIMQLLKHPTVLEKLRDELRAHGILHSGGCPCEGTLRLDTLSGLRYLDCVIKEVMRLFTPISGGYRTVLQTFELDGFQIPKGWSVMYSIRDTHDTAPVFKDVNVFDPDRFSQARSEDKDGRFHYLPFGGGVRTCLGKHLAKLFLKVLAVELASTSRFELATRTFPRITLVPVLHPVDGLSVKFFGLDSNQNEILPETEAMLSATV
- kcat ([7]; CYP26B1): 0.8 pmol/min/pmol P450
- kcat ([7]; CYP26B1, abstract): 0.8 pmol/min/pmol

B2: CYP26A1 (Homo sapiens) (protein)
chain: MGLPALLASALCTFVLPLLLFLAAIKLWDLYCVSGRDRSCALPLPPGTMGFPFFGETLQMVLQRRKFLQMKRRKYGFIYKTHLFGRPTVRVMGADNVRRILLGEHRLVSVHWPASVRTILGSGCLSNLHDSSHKQRKKVIMRAFSREALECYVPVITEEVGSSLEQWLSCGERGLLVYPEVKRLMFRIAMRILLGCEPQLAGDGDSEQQLVEAFEEMTRNLFSLPIDVPFSGLYRGMKARNLIHARIEQNIRAKICGLRASEAGQGCKDALQLLIEHSWERGERLDMQALKQSSTELLFGGHETTASAATSLITYLGLYPHVLQKVREELKSKGLLCKSNQDNKLDMEILEQLKYIGCVIKETLRLNPPVPGGFRVALKTFELNGYQIPKGWNVIYSICDTHDVAEIFTNKEEFNPDRFMLPHPEDASRFSFIPFGGGLRSCVGKEFAKILLKIFTVELARHCDWQLLNGPPTMKTSPTVYPVDNLPARFTHFHGEI
- kcat ([7]; CYP26A1): 10 pmol/min/pmol P450
- kcat ([7]; CYP26A1, abstract): 10 pmol/min/pmol
